Test results: ChEMBL document CHEMBL1152936, “Human sialidase inhibitors: design, synthesis, and biological evaluation of 4-acetamido-5-acylamido-2-fluoro benzoic acids” (Bioorg Med Chem, 2009)
Activity calls are given as the source filed them. The calls are words filed in the database; no cut-off is given here.

Key:
[1] = biological target: Sialidase-1 (Homo sapiens) (UniProt Q99519); experiment: Inhibition of human NEU1 transiently transfected in HEK293 cells at 1 mM by fluorimetric analysis; assay type: cell-based
Procedure, shortened: (§1)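 Enzyme source was the crude supernatant of homogenates from HEK-293 cells transiently transfected with a full-length human sialidase cDNA plasmid. The reaction contained 10–20 nmol substrate (4MU-Neu5Ac) as bound sialic acid, 0.2 mg BSA, sodium acetate pH 4.6 and 0.2 mg Triton X-100. It was incubated at 37 °C for 10–30 min, and released sialic acid was quantified. Inhibitors were tested at 1 mM and reported as percent inhibition.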

[2] = biological target: T1, Sialidase-3 (Homo sapiens) (UniProt Q9UQ49); experiment: Inhibition of human NEU3 transiently transfected in HEK293 cells at 1 mM by fluorimetric analysis; assay type: cell-based; procedure, shortened: as §1
T1 sequence (whole entry): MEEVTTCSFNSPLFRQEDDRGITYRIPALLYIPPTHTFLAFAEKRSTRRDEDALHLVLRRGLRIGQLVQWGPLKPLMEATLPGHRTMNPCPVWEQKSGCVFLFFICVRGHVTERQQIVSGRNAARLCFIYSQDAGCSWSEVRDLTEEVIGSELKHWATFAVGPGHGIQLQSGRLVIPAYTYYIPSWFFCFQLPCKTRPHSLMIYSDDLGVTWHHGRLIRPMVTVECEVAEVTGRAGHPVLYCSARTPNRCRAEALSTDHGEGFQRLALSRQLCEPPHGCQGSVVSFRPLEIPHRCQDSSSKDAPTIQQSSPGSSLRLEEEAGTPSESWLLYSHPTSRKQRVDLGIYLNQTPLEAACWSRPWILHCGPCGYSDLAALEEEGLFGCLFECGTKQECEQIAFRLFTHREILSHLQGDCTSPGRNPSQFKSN

[3] = biological target: T2, Sialidase-4 (Homo sapiens) (UniProt Q8WWR8); experiment: Inhibition of human NEU4 transiently transfected in HEK293 cells at 1 mM by fluorimetric analysis; assay type: cell-based; procedure, shortened: as §1
T2 sequence (whole entry): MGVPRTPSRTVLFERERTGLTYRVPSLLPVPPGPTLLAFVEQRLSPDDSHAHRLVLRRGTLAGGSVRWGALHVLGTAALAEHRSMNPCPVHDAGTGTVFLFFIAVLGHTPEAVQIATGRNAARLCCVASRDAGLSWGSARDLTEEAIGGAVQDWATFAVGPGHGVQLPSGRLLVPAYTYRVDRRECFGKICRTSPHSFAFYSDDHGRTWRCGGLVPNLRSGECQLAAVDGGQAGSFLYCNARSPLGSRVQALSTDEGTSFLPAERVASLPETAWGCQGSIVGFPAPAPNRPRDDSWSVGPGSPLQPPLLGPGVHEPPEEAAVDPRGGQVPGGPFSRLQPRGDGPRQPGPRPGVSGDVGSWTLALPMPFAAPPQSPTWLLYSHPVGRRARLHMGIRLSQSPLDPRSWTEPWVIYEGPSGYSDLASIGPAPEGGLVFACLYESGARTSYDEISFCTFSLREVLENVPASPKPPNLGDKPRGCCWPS

Sialidase-3 [4] = biological target: T3, Sialidase-3 (Homo sapiens, UniProt Q9UQ49); experiment: Inhibition of human NEU3 transiently transfected in HEK293 cells by fluorimetric analysis; assay type: cell-based
T3 sequence (Q9UQ49 whole entry): T1 sequence (whole entry)
Procedure, shortened: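 The sialidase was the crude supernatant of homogenized HEK-293 cells transiently transfected with full-length human NEU3 cDNA. The mixture held 10–20 nmol 4MU-Neu5Ac as bound sialic acid, 0.2 mg BSA, sodium acetate pH 4.6 and 0.2 mg Triton X-100, run at 37 °C for 10–30 min. Released sialic acid was measured, and IC50 came from nonlinear regression of concentration–inhibition curves.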

Sialidase-4 = biological target: T4, Sialidase-4 (Homo sapiens, UniProt Q8WWR8); experiment: Inhibition of human NEU4 transiently transfected in HEK293 cells by fluorimetric analysis
T4 sequence (Q8WWR8 whole entry): T2 sequence (whole entry)

Sialidase-3 [5] = biological target: T3, Sialidase-3; experiment: Inhibition of human NEU3 transiently transfected in HEK293T cells by fluorimetric high-performance liquid chromatography; assay type: cell-based, HEK-293T
Procedure, shortened: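 Crude supernatant of homogenates from HEK-293 cells transiently transfected with full-length human sialidase cDNA. Reaction: 10–20 nmol substrate as bound sialic acid, 0.2 mg BSA, sodium acetate pH 4.6, 0.2 mg Triton X-100.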

Row | SMILES | inhibition [1] | inhibition [2] | inhibition [3] | IC50 (Sialidase-3 [4]) | IC50 (Sialidase-4) | IC50 (Sialidase-3 [5])
1 | CC(=O)Nc1cc(F)c(C(=O)O)cc1NC(=O)c1ccccc1 | inactive | inactive | inactive |  |  | 
2 | CCC(C)C(=O)Nc1cc(C(=O)O)c(F)cc1NC(C)=O (stereo unspecified) | inactive | inactive | inactive |  |  | 
3 | CC(=O)Nc1cc(F)c(C(=O)O)cc1NC(C)=O | inactive | 23% | 8% | > 2000 µM |  | 
4 | CC(=O)Nc1cc(F)c(C(=O)O)cc1NC(=O)C1CCCCC1 | inactive | inactive | 6% |  |  | 
5 | CC(=O)Nc1cc(F)c(C(=O)O)cc1NC(=O)C1CCCC1 | inactive | inactive | inactive |  |  | 
6 | CC(=O)Nc1cc(F)c(C(=O)O)cc1NC(=O)c1ccc2ccccc2c1 | inactive | 8% | 10% |  |  | 
7 | CCCCC(=O)Nc1cc(C(=O)O)c(F)cc1NC(C)=O | inactive | 13% | < 5% |  |  | 
8 | CC(=O)Nc1cc(F)c(C(=O)O)cc1NC(=O)C(C)(C)C | inactive | inactive | < 5% |  |  | 
9 | CC(=O)Nc1cc(F)c(C(=O)O)cc1NC(=O)C(C)C | inactive | inactive | 11% |  |  | 

Other lines, results leading:

Row | inhibition [1] | inhibition [2] | inhibition [3] | IC50 (Sialidase-3 [4]) | IC50 (Sialidase-4) | IC50 (Sialidase-3 [5]) | SMILES
10 | inactive | inactive | < 5% |  |  |  | CCCC(=O)Nc1cc(C(=O)O)c(F)cc1NC(C)=O
11 | inactive | inactive | < 5% |  |  |  | CCC(CC)C(=O)Nc1cc(C(=O)O)c(F)cc1NC(C)=O
12 | inactive |  |  | ≥ 5000 µM | ≥ 5000 µM |  | CC(=O)Nc1cc(F)c(C(=O)O)cc1NC(=O)c1ccc(-c2ccccc2)cc1
13 |  |  |  |  |  | 60 µM | CC(=O)N[C@H]1[C@H]([C@H](O)[C@H](O)CO)OC(C(=O)O)=C[C@@H]1O [NEU5AC2EN]
14 | inactive | inactive | inactive |  |  |  | CC(=O)Nc1cc(F)c(C(=O)O)cc1NC(=O)C1CC1
